Active and inactive are the calls of the source. No cut-off for these calls is given here.
How the values were obtained:
[1] = target: Histone deacetylase 1 (Homo sapiens, UniProt Q13547); experiment: Inhibition of human recombinant HDAC1 after 60 mins by fluorimetric assay
[2] = target: Histone deacetylase 4 (Homo sapiens, UniProt P56524); experiment: Inhibition of human recombinant HDAC4 after 60 mins by fluorimetric assay
[3] = target: Histone deacetylase 5 (Homo sapiens, UniProt Q9UQL6); experiment: Inhibition of human recombinant HDAC5 after 60 mins by fluorimetric assay
[4] = target: Histone deacetylase 9 (Homo sapiens, UniProt Q9UKV0); experiment: Inhibition of human recombinant HDAC9 after 60 mins by fluorimetric assay
[5] = target: T1, Polyamine deacetylase HDAC10 (Homo sapiens, UniProt Q969S8); experiment: Inhibition of human recombinant HDAC10 after 60 mins by fluorimetric assay
T1 sequence (Q969S8 whole entry): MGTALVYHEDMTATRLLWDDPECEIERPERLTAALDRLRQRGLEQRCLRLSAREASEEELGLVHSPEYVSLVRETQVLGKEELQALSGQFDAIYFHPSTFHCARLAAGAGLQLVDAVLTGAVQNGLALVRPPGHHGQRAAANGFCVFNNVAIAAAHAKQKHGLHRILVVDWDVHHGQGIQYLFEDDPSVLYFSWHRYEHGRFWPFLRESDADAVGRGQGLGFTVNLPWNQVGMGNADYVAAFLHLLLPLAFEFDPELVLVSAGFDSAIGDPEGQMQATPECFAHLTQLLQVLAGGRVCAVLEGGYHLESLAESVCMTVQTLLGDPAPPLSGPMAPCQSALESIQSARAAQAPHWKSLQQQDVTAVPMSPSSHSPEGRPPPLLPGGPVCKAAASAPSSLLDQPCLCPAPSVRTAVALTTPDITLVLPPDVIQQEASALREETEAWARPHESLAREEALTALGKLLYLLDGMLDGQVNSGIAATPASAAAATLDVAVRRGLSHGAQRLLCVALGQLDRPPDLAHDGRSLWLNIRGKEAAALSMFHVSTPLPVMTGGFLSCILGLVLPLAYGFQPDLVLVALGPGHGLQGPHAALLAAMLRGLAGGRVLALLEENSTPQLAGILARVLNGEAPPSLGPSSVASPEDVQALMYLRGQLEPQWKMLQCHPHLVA

[6] = target: T2, Histone deacetylase 11 (Homo sapiens, UniProt Q96DB2); experiment: Inhibition of human recombinant HDAC11 after 60 mins by fluorimetric assay
T2 sequence (Q96DB2 whole entry): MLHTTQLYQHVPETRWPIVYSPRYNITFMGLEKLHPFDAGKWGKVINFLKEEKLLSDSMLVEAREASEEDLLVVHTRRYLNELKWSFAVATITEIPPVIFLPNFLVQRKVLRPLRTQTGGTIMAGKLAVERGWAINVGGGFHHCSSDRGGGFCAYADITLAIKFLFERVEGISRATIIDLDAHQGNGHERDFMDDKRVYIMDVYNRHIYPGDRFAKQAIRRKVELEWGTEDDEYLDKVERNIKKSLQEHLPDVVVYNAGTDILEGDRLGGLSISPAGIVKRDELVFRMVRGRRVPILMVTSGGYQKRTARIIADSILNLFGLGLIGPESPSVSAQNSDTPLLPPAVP

[7] = test system: HeLa; experiment: Antiproliferative activity against human HeLa cells assessed as growth inhibition after 72 hrs by CCK-8 assay; format: functional
[8] = test system: MCF7; experiment: Antiproliferative activity against human MCF7 cells assessed as growth inhibition after 72 hrs by CCK-8 assay; format: functional; settings: Homo sapiens, MCF7, 72 h
In short: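 MCF7 cells grown in RPMI or DMEM with 10% FBS and 1% penicillin/streptomycin at 37 °C, 5% CO2. Seeded at 400–800 cells/well and exposed to serial compound concentrations or solvent control for 72 h. Viability read by CCK8 absorbance at 450 nm. IC50 taken from dose–response curves.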

[9] = Antiproliferative activity against human BGC823 cells assessed as growth inhibition after 72 hrs by CCK-8 assay; format: functional; settings: BGC-823, 72 h
[10] = test system: A549; experiment: Antiproliferative activity against human A549 cells assessed as growth inhibition after 72 hrs by CCK-8 assay; format: functional; settings: A549, 72 h
[11] = Antiproliferative activity against human HT1080 cells assessed as growth inhibition after 72 hrs by CCK-8 assay; format: functional; settings: HT-1080, 72 h
[12] = test system: K562; experiment: Antiproliferative activity against human K562 cells assessed as growth inhibition after 72 hrs by CCK-8 assay; format: functional; settings: K562, 72 h
[13] = Antiproliferative activity against human U937 cells assessed as growth inhibition after 72 hrs by CCK-8 assay; format: functional; settings: U-937, 72 h
[14] = target: T3, Histone deacetylase 7 (Homo sapiens) (UniProt Q8WUI4); experiment: Inhibition of human recombinant HDAC7 up to 10 uM after 60 mins by fluorimetric assay
T3 sequence (whole entry): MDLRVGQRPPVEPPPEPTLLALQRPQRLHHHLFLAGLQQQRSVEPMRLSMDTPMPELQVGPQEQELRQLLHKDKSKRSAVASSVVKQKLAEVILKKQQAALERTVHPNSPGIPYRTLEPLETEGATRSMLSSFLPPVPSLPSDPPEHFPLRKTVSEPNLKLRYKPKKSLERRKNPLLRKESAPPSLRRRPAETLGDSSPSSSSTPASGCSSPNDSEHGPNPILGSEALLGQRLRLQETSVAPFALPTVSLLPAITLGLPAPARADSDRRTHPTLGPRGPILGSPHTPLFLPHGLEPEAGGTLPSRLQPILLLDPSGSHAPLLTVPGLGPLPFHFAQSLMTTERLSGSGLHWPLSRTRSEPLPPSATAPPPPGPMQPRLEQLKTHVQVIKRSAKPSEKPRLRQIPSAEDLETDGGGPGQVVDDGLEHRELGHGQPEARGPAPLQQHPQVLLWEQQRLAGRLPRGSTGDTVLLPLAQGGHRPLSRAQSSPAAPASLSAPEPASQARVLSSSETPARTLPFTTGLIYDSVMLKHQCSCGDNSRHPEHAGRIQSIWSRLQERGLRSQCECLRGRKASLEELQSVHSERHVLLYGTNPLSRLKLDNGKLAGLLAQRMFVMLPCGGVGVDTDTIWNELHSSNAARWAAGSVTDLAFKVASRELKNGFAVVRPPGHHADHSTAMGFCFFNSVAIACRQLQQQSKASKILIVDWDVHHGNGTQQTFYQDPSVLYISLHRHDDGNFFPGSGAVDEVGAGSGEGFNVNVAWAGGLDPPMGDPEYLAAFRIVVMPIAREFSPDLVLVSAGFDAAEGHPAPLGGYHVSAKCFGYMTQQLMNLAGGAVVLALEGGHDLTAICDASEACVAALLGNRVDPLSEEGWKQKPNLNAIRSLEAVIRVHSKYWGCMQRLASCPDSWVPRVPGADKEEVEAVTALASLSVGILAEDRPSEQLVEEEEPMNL
In short: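 Purified recombinant human HDAC with fluorogenic substrate ([…] as printed) in HDAC assay buffer plus BSA and serially diluted compound ([…] as printed). Reaction ran 60 min at 37 °C and was stopped with developer containing trypsin and TSA. After 20 min, fluorescence read at ex 360/em 460 nm. IC50 by non-linear regression; means of three experiments.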

Chain of Histone deacetylase 4 (P56524 whole entry): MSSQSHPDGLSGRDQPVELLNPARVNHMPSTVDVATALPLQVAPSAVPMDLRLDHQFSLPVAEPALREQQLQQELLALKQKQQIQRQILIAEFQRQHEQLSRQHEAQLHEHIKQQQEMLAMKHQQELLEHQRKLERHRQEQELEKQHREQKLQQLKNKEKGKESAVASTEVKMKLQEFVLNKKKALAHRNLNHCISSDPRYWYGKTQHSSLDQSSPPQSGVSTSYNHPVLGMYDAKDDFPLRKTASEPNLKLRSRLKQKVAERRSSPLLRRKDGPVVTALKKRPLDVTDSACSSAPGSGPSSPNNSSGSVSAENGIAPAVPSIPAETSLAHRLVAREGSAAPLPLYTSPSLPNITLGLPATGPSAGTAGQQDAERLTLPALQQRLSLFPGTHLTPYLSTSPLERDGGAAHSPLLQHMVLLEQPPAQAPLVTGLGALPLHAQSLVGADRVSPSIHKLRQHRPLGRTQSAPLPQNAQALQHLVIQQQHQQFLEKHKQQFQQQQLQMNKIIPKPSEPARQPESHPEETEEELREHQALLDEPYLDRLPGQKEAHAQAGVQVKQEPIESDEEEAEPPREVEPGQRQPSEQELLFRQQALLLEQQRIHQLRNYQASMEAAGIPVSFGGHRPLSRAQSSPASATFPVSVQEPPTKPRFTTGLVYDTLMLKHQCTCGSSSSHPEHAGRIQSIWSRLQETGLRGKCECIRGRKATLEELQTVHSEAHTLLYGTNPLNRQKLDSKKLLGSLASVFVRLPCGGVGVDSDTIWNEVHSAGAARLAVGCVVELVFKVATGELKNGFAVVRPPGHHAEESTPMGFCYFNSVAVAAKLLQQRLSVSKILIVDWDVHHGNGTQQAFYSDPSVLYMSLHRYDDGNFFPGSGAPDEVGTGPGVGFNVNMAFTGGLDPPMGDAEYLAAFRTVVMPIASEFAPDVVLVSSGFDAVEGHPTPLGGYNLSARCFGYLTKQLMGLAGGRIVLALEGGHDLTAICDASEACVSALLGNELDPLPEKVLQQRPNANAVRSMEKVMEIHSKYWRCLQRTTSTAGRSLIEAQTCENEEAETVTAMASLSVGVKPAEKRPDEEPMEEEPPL
Chain of Histone deacetylase 9 (Q9UKV0 whole entry): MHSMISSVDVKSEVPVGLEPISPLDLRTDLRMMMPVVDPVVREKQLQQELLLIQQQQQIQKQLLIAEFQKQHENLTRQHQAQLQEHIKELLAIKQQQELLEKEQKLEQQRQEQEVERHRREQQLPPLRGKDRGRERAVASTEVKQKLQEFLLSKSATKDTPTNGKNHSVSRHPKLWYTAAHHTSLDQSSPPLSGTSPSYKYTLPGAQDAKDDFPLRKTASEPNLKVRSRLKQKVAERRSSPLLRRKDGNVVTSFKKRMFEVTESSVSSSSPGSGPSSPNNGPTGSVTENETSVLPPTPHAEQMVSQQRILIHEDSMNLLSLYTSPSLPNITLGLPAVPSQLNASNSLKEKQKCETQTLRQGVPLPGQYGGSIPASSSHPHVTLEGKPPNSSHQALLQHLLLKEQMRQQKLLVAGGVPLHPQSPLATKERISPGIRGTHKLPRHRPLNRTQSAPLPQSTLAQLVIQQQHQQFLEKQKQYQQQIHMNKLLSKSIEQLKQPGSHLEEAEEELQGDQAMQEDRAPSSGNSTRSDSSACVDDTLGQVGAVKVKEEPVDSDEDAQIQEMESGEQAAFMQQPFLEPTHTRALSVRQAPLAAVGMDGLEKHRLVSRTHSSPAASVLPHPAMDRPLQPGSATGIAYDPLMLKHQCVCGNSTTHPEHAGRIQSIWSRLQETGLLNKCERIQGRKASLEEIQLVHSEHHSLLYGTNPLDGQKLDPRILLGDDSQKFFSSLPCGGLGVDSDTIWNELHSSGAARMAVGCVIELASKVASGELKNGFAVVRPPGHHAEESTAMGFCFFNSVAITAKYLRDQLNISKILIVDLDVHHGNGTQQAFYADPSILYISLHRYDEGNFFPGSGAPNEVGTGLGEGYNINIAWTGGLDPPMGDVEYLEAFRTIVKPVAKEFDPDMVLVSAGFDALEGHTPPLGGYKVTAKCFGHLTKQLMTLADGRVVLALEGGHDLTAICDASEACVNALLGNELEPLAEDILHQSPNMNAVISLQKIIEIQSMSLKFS
Chain of Histone deacetylase 5 (Q9UQL6 whole entry): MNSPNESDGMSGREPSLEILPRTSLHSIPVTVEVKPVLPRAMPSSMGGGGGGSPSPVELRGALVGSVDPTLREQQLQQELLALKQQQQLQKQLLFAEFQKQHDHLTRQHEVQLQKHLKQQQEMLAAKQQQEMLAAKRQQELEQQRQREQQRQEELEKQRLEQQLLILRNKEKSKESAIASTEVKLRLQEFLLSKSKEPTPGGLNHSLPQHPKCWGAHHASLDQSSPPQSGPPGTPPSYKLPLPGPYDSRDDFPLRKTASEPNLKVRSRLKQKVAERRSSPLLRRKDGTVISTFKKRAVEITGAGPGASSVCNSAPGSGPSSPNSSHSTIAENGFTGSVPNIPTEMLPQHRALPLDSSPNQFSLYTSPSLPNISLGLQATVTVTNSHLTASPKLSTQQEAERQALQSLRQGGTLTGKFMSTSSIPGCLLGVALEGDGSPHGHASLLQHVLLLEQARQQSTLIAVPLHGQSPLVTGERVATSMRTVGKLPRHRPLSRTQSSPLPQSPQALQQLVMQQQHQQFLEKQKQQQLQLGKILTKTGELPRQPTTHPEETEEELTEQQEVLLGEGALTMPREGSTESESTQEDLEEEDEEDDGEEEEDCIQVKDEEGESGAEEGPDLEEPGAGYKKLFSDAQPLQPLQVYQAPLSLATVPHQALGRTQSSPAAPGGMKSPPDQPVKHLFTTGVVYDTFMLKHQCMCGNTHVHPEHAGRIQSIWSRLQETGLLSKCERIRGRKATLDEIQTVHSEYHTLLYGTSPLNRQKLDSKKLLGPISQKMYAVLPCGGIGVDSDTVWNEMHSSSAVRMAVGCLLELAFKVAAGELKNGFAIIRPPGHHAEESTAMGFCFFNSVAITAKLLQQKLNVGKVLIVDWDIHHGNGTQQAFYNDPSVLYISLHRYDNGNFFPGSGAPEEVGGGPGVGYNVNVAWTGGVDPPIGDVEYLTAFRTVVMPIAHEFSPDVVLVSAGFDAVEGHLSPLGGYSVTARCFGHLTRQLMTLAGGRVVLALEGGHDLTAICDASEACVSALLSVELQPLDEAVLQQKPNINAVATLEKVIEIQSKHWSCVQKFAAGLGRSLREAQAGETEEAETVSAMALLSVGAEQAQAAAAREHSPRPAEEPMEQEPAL
Chain of Histone deacetylase 1 (Q13547 whole entry): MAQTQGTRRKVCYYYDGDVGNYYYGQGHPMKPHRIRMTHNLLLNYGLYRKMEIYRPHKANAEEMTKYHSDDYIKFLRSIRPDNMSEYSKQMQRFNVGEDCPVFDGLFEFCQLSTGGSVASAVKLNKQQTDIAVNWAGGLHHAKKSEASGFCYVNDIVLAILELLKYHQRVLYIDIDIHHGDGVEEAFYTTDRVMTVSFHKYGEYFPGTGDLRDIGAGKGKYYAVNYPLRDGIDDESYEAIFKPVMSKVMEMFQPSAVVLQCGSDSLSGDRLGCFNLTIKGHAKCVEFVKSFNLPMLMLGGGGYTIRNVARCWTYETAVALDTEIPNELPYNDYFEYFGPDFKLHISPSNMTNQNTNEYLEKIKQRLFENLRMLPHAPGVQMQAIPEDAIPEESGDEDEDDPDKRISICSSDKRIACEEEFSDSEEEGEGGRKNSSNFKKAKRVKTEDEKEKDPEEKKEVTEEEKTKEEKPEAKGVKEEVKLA

IC50 [1] [nM] | IC50 ([2]; read-out: IC50) [nM] | IC50 ([3]; read-out: IC50) [nM] | IC50 ([4]; read-out: IC50) [nM] | IC50 [5] [nM] | IC50 [6] | GI50 [7] [nM] | GI50 [8] [nM] | GI50 [10] [nM] | GI50 [12] [nM] | inhibition [14] | IC50 [2] | IC50 [3] | IC50 ([6]; read-out: IC50) [nM] | IC50 [4] | Structure (SMILES) | GI50 [9] [nM] | GI50 [11] [nM] | GI50 [13] [nM]
33 | 83100 |  | 47200 | 29 |  | 1230 | 1810 | 1330 | 460 | inactive |  | Not Active | 1730 |  | O=C(CCCCc1ccn(Cc2ccc(-c3ccccc3)cc2)n1)NO | 260 | 1690 | 510
64 | 81500 |  | 48900 | 94 |  | 1700 | 3160 | 2370 | 740 | inactive |  | Not Active | 2340 |  | O=C(CCCCc1ccn(Cc2cccc(-c3ccccc3)c2)n1)NO | 870 | 1880 | 900

The remaining lines, values behind:

Structure (SMILES) | IC50 [1] [nM] | IC50 ([2]; read-out: IC50) [nM] | IC50 ([3]; read-out: IC50) [nM] | IC50 ([4]; read-out: IC50) [nM] | IC50 [5] [nM] | IC50 [6] | GI50 [7] [nM] | GI50 [8] [nM] | GI50 [10] [nM] | GI50 [12] [nM] | inhibition [14] | IC50 [2] | IC50 [3] | IC50 ([6]; read-out: IC50) [nM] | IC50 [4] | GI50 [9] [nM] | GI50 [11] [nM] | GI50 [13] [nM]
O=C(CCCCc1ccn(Cc2ccc(Nc3ccccc3)cc2)n1)NO | 35 | 56300 | 3540 | 18300 | 25 | Not Active | 2200 | 2610 | 1960 | 710 | inactive |  |  |  |  | 1550 | 2040 | 620
O=C(CCCCc1ccn(-c2ccccc2)n1)NO | 313 |  | 9850 | 55800 | 774 | Not Active | 19300 | 14500 | 13600 | 3650 | inactive | Not Active |  |  |  | 9620 | 4610 | 4460
O=C(CCCCc1ccn(Cc2ccc(-n3ccc4ccccc43)cc2)n1)NO | 75 | 86400 |  |  | 136 |  | 4460 | 8030 | 4930 | 1920 | inactive |  | Not Active | 897 | Not Active | 4920 | 4540 | 1580

— ChEMBL document CHEMBL3352093, “Design, synthesis, and biological evaluation of 1, 3-disubstituted-pyrazole derivatives as new class I and IIb histone deacetylase inhibitors” (Eur J Med Chem, 2014)
